# Assay outcomes: PubChem BioAssay, several laboratories
# TLR4 MyD88 comp: blocks binding of human TLR4 to MyD88; O00206+Q99836; HeLa CL3-4 TLR4/MyD88 BLA complementation, FRET ratio; inhibition, % at 8.4 µM; 200,000 compounds, 0.18% hits; AID 861; in the data active means inhibition above about 25%;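 further: 0% = vehicle and 100% = reference inhibitor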
# NOD2-RIPK2 inh: NOD2-RIPK2 protein interaction inhibition; O43353; CHO BLA complementation NOD2-RIPK2, CCF4 ratio; inhibition, % at 4.98 µM; 360,000 compounds, 0.38% hits; AID 624267; in the data active means inhibition above about 21%;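 further: 0% = vehicle only and 100% = reference blocker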
# MC4R antag cAMP: human MC4R antagonism in cAMP assay. P32245. MC4R-expressing cells, MTII-stimulated cAMP, LANCE TR-FRET. inhibition, % at 6.5 µM. 360,000 compounds, 0.48% hits. AID 540295;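 active means inhibition above its plate's cutoff, the mean of tested wells on that plate plus 3 SD, cut at about 29% in these data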;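 further: 0% = Melanotan II alone and 100% = Melanotan II plus saturating MCL0020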
# Target sequence (P32245 whole entry, looked up): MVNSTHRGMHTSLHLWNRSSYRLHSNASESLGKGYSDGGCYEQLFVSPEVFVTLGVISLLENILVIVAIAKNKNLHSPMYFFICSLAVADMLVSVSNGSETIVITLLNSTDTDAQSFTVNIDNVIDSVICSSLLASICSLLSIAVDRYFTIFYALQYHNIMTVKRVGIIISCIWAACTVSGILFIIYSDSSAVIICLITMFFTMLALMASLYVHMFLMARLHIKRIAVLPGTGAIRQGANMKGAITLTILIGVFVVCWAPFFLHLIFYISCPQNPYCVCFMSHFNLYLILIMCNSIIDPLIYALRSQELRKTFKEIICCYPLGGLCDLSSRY
#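 Material – human MC4R-expressing U2OS cells · Repeats – no replicates · Detection – TR-FRET with Eu-cAMP and labeled anti-cAMP, 671 nm · Times – compound 30 min, challenge 1 h, detection 1 h · Compound – single nominal compound dose of 6.5 µM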
# MC4R barr agon: activates human MC4R beta-arrestin recruitment. 360,000 compounds, 0.98% hits. U2OS MC4R beta-arrestin complementation, luminescence; percent of melanotan II response, DMSO zero. activation, % at 8.9 µM;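 active means activation above a per-plate cutoff, the mean activation of sample wells on that plate plus 3 SD, cut at about 8% in these data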
# TLR9-MyD88 inh: TLR9-MyD88 interaction inhibition; CHO BLA complementation TLR9-MyD88, CCF4 FRET ratio; inhibition, % at 4.98 µM; 340,000 compounds, 0.21% hits;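 active means inhibition above the mean over all tested compounds plus 3 SD, cut at about 21% in these data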;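 further: 0% = DMSO only wells and 100% = clavulanate BLA inhibitor control wells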
# NTR1 agonist: activates human neurotensin receptor 1; NTR1-U2OS beta-arrestin-GFP spot imaging, agonist mode; activation, % at 20 µM; 330,000 compounds, 0.17% hits; AID 493036;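 active means activation at or above 40% of the spot to cytoplasm intensity ratio, with at least 20 cells analyzed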;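 further: 0% = DMSO without peptide and 100% = 100 nM NTR1 peptide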
# NOD2-RIPK2 conf: NOD2-RIPK2 interaction inhibition confirmed; 1,200 compounds, 70% hits; CHO cells, NOD2-RIPK2 BLA complementation, CCF4 FRET; shares compounds with NOD2-RIPK2 inh; AID 624370; inhibition, % at 4.98 µM;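 active means mean inhibition across replicates above a set limit taken from the earlier primary screen, cut at about 21% in these data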;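 further: 0% = DMSO-only wells and the high end = clavulanate BLA-blocked wells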
# NOD2 BLA counter: hits BLA reporter in NOD2-RIPK2 inhibitor counterscreen; shares compounds with NOD2-RIPK2 inh; CHO BLA reporter, CCF4 FRET ratio; inhibition, % at 4.98 µM; 1,200 compounds, 57% hits; AID 624371;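 active means mean inhibition above the low-control mean inhibition plus three low-control SD, cut at about 11% in these data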;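 further: 0% = DMSO only wells and 100% = clavulanate high control wells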
# The depositor's hits bear a star; · = no result given. In the library only some 1.9% were active in any assay of this set; here they are far more common.
SMILES,TLR4 MyD88 comp,NOD2-RIPK2 inh,MC4R antag cAMP,MC4R barr agon,TLR9-MyD88 inh,NTR1 agonist,NOD2-RIPK2 conf,NOD2 BLA counter
CCOCCCNC(=O)/C(C#N)=C/c1ccc([N+](=O)[O-])o1,24,26*,14,2,20,-1,54*,27*
O=C(N/N=C/c1c(O)ccc2ccccc12)c1cccnc1,·,-4,-2,-2,6,1,·,·
O=C(NCc1ccccc1)C(c1ccccc1F)n1c(=O)c(-c2cc3ccccc3[nH]2)nc2ccccc21 (stereo not drawn),·,53*,·,·,·,·,48*,70*
COc1cc(C=C2C(=O)C=CC2=O)ccc1O,·,66*,·,·,·,·,93*,30*
Nc1ccccc1C#Cc1ccc([N+](=O)[O-])cc1,·,26*,5,-1,18,2,4,19*
CC1CCCC(C)N1C(=O)COc1ccc(C(=O)N/N=C/c2ccc(C(=O)O)cc2)cc1 (stereo not drawn),-2,-7,-3,-2,0,1,·,·
C(=Cc1c[nH]c2ccccc12)c1ccc2ccccc2n1,·,29*,10,-1,11,·,33*,47*
COc1ccc2c3c(cccc13)C(=O)CC2,·,27*,-5,-4,0,·,2,5
N#Cc1c(Cl)cccc1N1CCSCC1,·,-5,·,·,·,·,·,·
C#CCN(C[C@@H]1[C@@H](OC(=O)NCc2ccccc2F)[C@@H](OC(=O)NCc2ccccc2F)Cn2c(=O)ccc(=O)n21)S(=O)(=O)c1ccc(C)cc1,·,23*,27,0,-2,·,21*,-3
CCNC(=S)N1CCCC(C(N)=O)C1 (stereo not drawn),-1,0,-3,-1,1,0,·,·
Cc1c(-c2ccccn2)c(=O)[nH]n1-c1ccc(F)cc1,-13,-4,10,0,-17,0,·,·
Cc1ccc(-c2nn(-c3ccccc3)cc2/C=N/n2c(-c3cccs3)n[nH]c2=S)cc1,·,-8,21,0,·,14,·,·
COc1ccc2nc(C)cc(N/N=C/c3ccccc3)c2c1,·,-12,5,5,-15,0,·,·
O=[N+]([O-])c1ccc(Sc2ccncn2)c([N+](=O)[O-])c1,·,24*,3,-1,12,·,23*,-1
CCOc1c(O)ccc(C2NC(=O)N(C)C(C)=C2C(=O)OC)c1[N+](=O)[O-] (stereo not drawn),10,-13,8,1,-3,0,·,·
Cc1ccc(C(O)c2ncc(-c3cccc(C(F)(F)F)c3)[nH]2)cc1F (stereo not drawn),·,1,-1,6,·,·,·,·
CC(C)(C)NC(=O)C(c1ccccc1F)n1c(=O)c(-c2ccco2)nc2ccccc21 (stereo not drawn),·,-13,·,·,·,·,·,·
O=c1c(O)c(-c2ccc(O)c(O)c2)oc2cc(O)ccc12,·,25*,-7,0,20,·,29*,28*
CCOC1=C2CN(S(=O)(=O)c3ccc(C)cc3)[C@@H](c3ccccc3)C[C@H]2[C@H]2C(=O)N(c3ccccc3)C(=O)[C@H]2C1,·,17,·,·,·,·,·,·
COCCN1C(=O)c2cc(C(=O)Nc3ccc(C)c(F)c3)ccc2C1Nc1ccc(C)c(F)c1 (stereo not drawn),-3,-7,2,6,-9,5,·,·
COC(=O)[C@@]12C[C@@H](CC(=O)N3CCN(C(=O)C4CC4)CC3)C(=O)N(Cc3ccc4c(c3)OCO4)C1=CCC(C)(C)C2,·,-7,·,·,·,·,·,·
CC(=O)c1cccc(NCC(=O)N2CCN(S(=O)(=O)c3ccccc3)CC2)c1,·,6,4,-3,3,0,·,·
Cc1ccc(-c2nn(-c3ccccc3)cc2CN(Cc2ccccc2)C(=O)c2ccco2)o1,-3,36*,10,-2,8,12,2,-7
Cc1ccc(SC(C)C(=O)Nc2ccccc2-c2ccccc2)cc1 (stereo not drawn),-10,43*,-3,1,-6,2,3,-3
SMILES,TLR4 MyD88 comp,NOD2-RIPK2 inh,MC4R antag cAMP,MC4R barr agon,TLR9-MyD88 inh,NTR1 agonist,NOD2-RIPK2 conf,NOD2 BLA counter
COc1ccc(C(C(=O)NC(C)(C)C)n2c(=O)c(-c3cc4ccccc4[nH]3)nc3ccccc32)cc1 (stereo not drawn),·,41*,·,·,·,·,40*,64*
COCC(=O)OC/C(O)=C(\C#N)c1nc2ccccc2[nH]1,·,1,10,0,6,1,·,·
CCc1sc(N2C(=O)C3C4CCC(C4=C(C)C)C3C2=O)nc1-c1ccccc1 (stereo not drawn),-7,71*,2,2,0,11,-1,0
CCN(CC)c1ccc(C(=C2C=CC(=[N+](CC)CC)C=C2)c2ccc(N(CC)CC)cc2)cc1,·,41*,-24,-10,18,·,49*,-7
COC1=C(OC)C(=O)C(Sc2ccc3ccccc3c2)=CC1=O,·,25*,7,-3,20,·,70*,31*
O=C(Nc1ccc2ccccc2c1)c1ccccc1Cl,·,-10,8,-3,2,·,·,·
CCCCNc1c(-c2ccc(OC)c(Sc3ccc(OC)cc3)c2)nc2cnccn12,·,28*,18,2,19,17,33*,37*
CCOc1ccc(CNC(=O)CCc2cn(C)c3ccccc23)cc1OC,1,37*,24,0,9,-1,-2,-1
Cc1ccc2cc(CCl)c(Cl)nc2c1,·,6,5,-2,-16,2,·,·
CN(C)c1ccc(C=Cc2ccnc3ccccc23)cc1N,·,33*,·,·,·,·,32*,33*
ClC(Cl)(c1nnnn1-c1ccccc1)c1nnnn1-c1ccccc1,-1,42*,-39,-5,12,·,42*,7
Clc1nc2c(-c3ccccc3)nnn2c2ccccc12,·,24*,-73,-1,20,24,80*,62*
O=C(Nc1ccccc1)c1ccc(Nc2c([N+](=O)[O-])cc([N+](=O)[O-])c3ccccc23)cc1,0,-11,-6,0,-1,3,·,·
O=C(COc1ncnc2sccc12)NC1CCS(=O)(=O)C1 (stereo not drawn),·,2,3,1,4,3,·,·
